# Assay results reported in ChEMBL document CHEMBL4732053, “Design, synthesis and structure-activity relationship study of novel urea compounds as FGFR1 inhibitors to treat metastatic triple-negative breast cancer” (Eur J Med Chem, 2021).
# pIC50: −log10 of the molar value.
# Tested on: MDA-MB-231
# Experiment: Cytotoxicity against human MDA-MB-231 cells assessed as reduction in cell viability incubated for 48 hrs by MTT assay
# Type: functional, cell-based
# Conditions: MDA-MB-231, 48 h
# How it was run: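 MTT assay in MDA-MB-231 cells grown in DMEM with 10% heat-inactivated FBS at 37 °C and 5% CO2. Cells were seeded at 8000 per well, left 24 h, then exposed for 48 h to 0–25 μM in DMEM with 2% FBS (final DMSO 0.1%). MTT (0.5 mg/mL) was added for 2 h, formazan was dissolved in DMSO and read at 570 nm. Runs were in triplicate and IC50 was derived from the curves.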
row,SMILES,pIC50
1,Cc1ccc(NC(=O)NCCCCN(c2ccc(F)cc2)c2ccc(F)cc2)cc1C,< 4.70
2,O=C(Nc1ccc(Cl)c(C(F)(F)F)c1)N1CCC(CC(c2ccc(F)cc2)c2ccc(F)cc2)CC1,5.32
3,Nc1cc(NC(=O)NCCCCC(c2ccc(F)cc2)c2ccc(F)cc2)ccc1Cl,5.03
4,O=C(NCCCCC(c1ccc(F)cc1)c1ccc(F)cc1)Nc1cccc([N+](=O)[O-])c1,5.42
5,CC(=O)Nc1ccc(NC(=O)NCCCCC(c2ccc(F)cc2)c2ccc(F)cc2)cc1,< 4.70
6,O=C(NCCCCC(c1ccc(F)cc1)c1ccc(F)cc1)Nc1ccc([N+](=O)[O-])c(Cl)c1,5.46
7,O=C(NCCCCC(c1ccc(OC(F)(F)F)cc1)c1ccc(OC(F)(F)F)cc1)Nc1ccc(Cl)c(C(F)(F)F)c1,5.77
8,Fc1ccc(C(CCCCOC2COC(c3ccccc3)OC2)c2ccc(F)cc2)cc1 (stereo not given),< 4.70
9,O=C(NCCCCC(c1ccc(F)cc1)c1ccc(F)cc1)Nc1cccc(Cl)c1,5.29
10,O=C(NCCCCC(c1ccc([N+](=O)[O-])cc1)c1ccc([N+](=O)[O-])cc1)Nc1ccc(Cl)c(C(F)(F)F)c1,5.91
11,O=C(NCCCCC(c1ccc(F)cc1)c1ccc(F)cc1)Nc1ccc(Cl)c([N+](=O)[O-])c1,5.39
12,O=C(NCCCCC(c1ccc(F)cc1)c1ccc(F)cc1)Nc1ccc([N+](=O)[O-])cc1,5.19
13,Cc1ccc(C(CCCCNC(=O)Nc2ccc(Cl)c(C(F)(F)F)c2)c2ccc(C)cc2)cc1,5.60
14,O=C(OCCCC(c1ccc(F)cc1)c1ccc(F)cc1)c1cc(Cl)c(OCc2ccccc2)c(Cl)c1,< 4.70
15,O=C(NCCCCC(c1ccc(F)cc1)c1ccc(F)cc1)Nc1ccc(I)cc1,4.93
16,CC(=O)Nc1ccc(C(CCCCNC(=O)Nc2ccc(Cl)c(C(F)(F)F)c2)c2ccc(NC(C)=O)cc2)cc1,< 4.70
17,O=S(=O)(c1ccc(Cl)c(C(F)(F)F)c1)N1CCN(CCCCC(c2ccc(F)cc2)c2ccc(F)cc2)CC1,< 4.70
18,O=C(Nc1ccc(Cl)c(C(F)(F)F)c1)N1CCC(=C(c2ccc(F)cc2)c2ccc(F)cc2)CC1,5.25

row,SMILES,pIC50
1,Fc1ccc(C(CCCCOCc2ccc(Oc3ccc(Cl)cc3)cc2)c2ccc(F)cc2)cc1,< 4.70
2,Fc1ccc(C(CCCCNC(=S)Nc2ccc(Cl)c(C(F)(F)F)c2)c2ccc(F)cc2)cc1,5.44
3,O=C(NCCCCC(c1ccc(F)cc1)c1ccc(F)cc1)Nc1cccc(C(F)(F)F)c1,5.47
4,Cc1ccc(NC(=O)NCCCCC(c2ccc(F)cc2)c2ccc(F)cc2)cc1,< 4.70
5,Nc1ccc(C(CCCCNC(=O)Nc2ccc(Cl)c(C(F)(F)F)c2)c2ccc(N)cc2)cc1,4.91
6,O=C(CCCCC(c1ccc(F)cc1)c1ccc(F)cc1)Nc1ccc(Cl)c(C(F)(F)F)c1,4.94
7,Fc1ccc(C(CCCCN(c2ccc(F)cc2)c2ccc(F)cc2)c2ccc(F)cc2)cc1,< 4.70
8,Cc1cccc(NC(=O)NCCCCC(c2ccc(F)cc2)c2ccc(F)cc2)c1,< 4.70
9,Nc1ccc(NC(=O)NCCCCC(c2ccc(F)cc2)c2ccc(F)cc2)cc1,< 4.70
10,O=C(NCCCCC(c1ccc(F)cc1)c1ccc(F)cc1)Nc1ccc(Br)cc1I,< 4.70
11,COC(=O)c1ccc(NC(=O)NCCCCC(c2ccc(F)cc2)c2ccc(F)cc2)cc1C(F)(F)F,5.35
12,O=C(NCCCCCc1ccc(F)cc1)Nc1ccc(Cl)c(C(F)(F)F)c1,5.26
13,O=C(NCCCCC(c1ccccc1)c1ccccc1)Nc1ccc(Cl)c(C(F)(F)F)c1,5.24
14,O=C(NCCCCC(c1ccc(F)cc1)c1ccc(F)cc1)Nc1ccc(C(=O)O)c(C(F)(F)F)c1,< 4.70
15,O=C(NCCCCC(c1ccc(F)cc1)c1ccc(F)cc1)Nc1ccc(C(F)(F)F)cc1,5.56
16,O=C(NCCCCN(c1ccc(F)cc1)c1ccc(F)cc1)Nc1ccc(I)cc1,< 4.70
17,OC1(c2ccc(Cl)c(C(F)(F)F)c2)CCN(CCCC(c2ccc(F)cc2)c2ccc(F)cc2)CC1 [PENFLURIDOL],5.64
18,O=C(NCCCCN(c1ccc(F)cc1)c1ccc(F)cc1)Nc1ccc(Br)cc1I,< 4.70

# Target: DAT (sodium-dependent dopamine transporter) (Homo sapiens, UniProt Q01959)
# Sequence (Q01959 whole entry): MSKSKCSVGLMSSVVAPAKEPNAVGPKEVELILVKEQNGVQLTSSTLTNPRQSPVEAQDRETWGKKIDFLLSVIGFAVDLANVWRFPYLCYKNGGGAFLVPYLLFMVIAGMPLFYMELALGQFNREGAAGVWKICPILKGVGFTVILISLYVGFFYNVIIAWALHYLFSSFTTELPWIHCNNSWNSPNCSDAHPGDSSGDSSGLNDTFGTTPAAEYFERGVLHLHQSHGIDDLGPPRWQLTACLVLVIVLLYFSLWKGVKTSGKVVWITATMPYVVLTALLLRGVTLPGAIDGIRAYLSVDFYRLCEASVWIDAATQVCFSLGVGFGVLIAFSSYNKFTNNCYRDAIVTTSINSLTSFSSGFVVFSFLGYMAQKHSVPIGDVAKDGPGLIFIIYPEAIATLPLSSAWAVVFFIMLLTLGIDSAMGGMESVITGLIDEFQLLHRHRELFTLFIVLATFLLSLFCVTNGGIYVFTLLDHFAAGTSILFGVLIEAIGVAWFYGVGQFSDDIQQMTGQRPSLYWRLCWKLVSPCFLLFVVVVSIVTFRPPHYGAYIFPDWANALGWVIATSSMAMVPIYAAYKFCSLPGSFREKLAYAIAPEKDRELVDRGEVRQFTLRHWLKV
# Experiment: Inhibition of DAT (unknown origin) at 10 uM relative to control
# Conditions: not given
# How it was run: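 Primary radioligand-binding screen by the NIMH Psychoactive Drug Screening Program. Each compound was tested at a final concentration of 10 μM in triplicate or quadruplicate, and % inhibition was recorded. Data are mean ± SEM of four independent experiments. Compounds reaching at least 50% antagonist activity went on to secondary dose-response assays.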
row,SMILES,inhibition at 10 µM
1,O=C(Nc1ccc(Cl)c(C(F)(F)F)c1)N1CCC(CC(c2ccc(F)cc2)c2ccc(F)cc2)CC1,24%
2,Cc1ccc(C(CCCCNC(=O)Nc2ccc(Cl)c(C(F)(F)F)c2)c2ccc(C)cc2)cc1,38%
3,O=C(NCCCCC(c1ccc(F)cc1)c1ccc(F)cc1)Nc1ccc(I)cc1,24%
4,O=C(CCCCC(c1ccc(F)cc1)c1ccc(F)cc1)Nc1ccc(Cl)c(C(F)(F)F)c1,33%
